Measurements from ChEMBL document CHEMBL1821605, “4-Quinazolinyloxy-diaryl ureas as novel BRAFV600E inhibitors” (Bioorg Med Chem Lett, 2011).
Activity calls are given as the source filed them. No cut-off for these calls is given here.

Legend:
[1] = Oral bioavailability in rat; assay type: ADME, organism-based; conditions: in vivo
How it was run: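 Oral bioavailability (%F) was measured in rats, generally dosing the hydrochloride salt; some compounds were given as free base.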

[2] = target: T1, Serine/threonine-protein kinase B-raf (Homo sapiens, UniProt P15056, V600E); test: Binding affinity to BRAF V600E mutant
[3] = target: T1, Serine/threonine-protein kinase B-raf; test: Inhibition of BRAF V600E mutant-dependent MEK phosphorylation in A375 cells; assay type: cell-based, A-375
COLO 205 [4] = test: Antitumor activity against human COLO205 cells xenografted in nude mouse assessed as tumor stasis at 100 mg/kg, po bid upto 15 days; assay type: functional, organism-based; design: dose 100 mg/kg
How it was run: (§1)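 Mice bearing Colo-205 tumors were dosed orally bid at 30, 55 or 100 mg/kg and compared with a vehicle control group. Tumor growth was followed over the dosing period, […]. Outcomes recorded were stasis, regrowth, incidence of regressions and % growth inhibition. Significance was tested against vehicle.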

Mus musculus [5] = test: Inhibition of BRAF V600E mutant-dependent MEK phosphorylation in Colo205 cells xenografted in nude mouse at 100 mg/kg, po bid for 5 days measured at 24 hrs post-dose; assay type: functional; conditions: COLO 205
COLO 205 [6] = test: Antitumor activity against human COLO205 cells xenografted in nude mouse assessed as tumor stasis at 55 mg/kg, po bid upto 8 days; assay type: functional, organism-based; design: dose 55 mg/kg; how it was run: as §1
COLO 205 [7] = test: Antitumor activity against human COLO205 cells xenografted in nude mouse assessed as tumor stasis at > 100 mg/kg, […]; assay type: functional, organism-based; design: dose 100 mg/kg
COLO 205 [8] = test: Antitumor activity against human COLO205 cells xenografted in nude mouse assessed as tumor stasis at 100 mg/kg, po bid upto 8 days; assay type: functional, organism-based; design: dose 100 mg/kg; how it was run: as §1
COLO 205 [9] = test: Antitumor activity against human COLO205 cells xenografted in nude mouse assessed as tumor growth inhibition at 100 mg/kg, po bid upto 8 days; assay type: functional; conditions: COLO 205, 192 h, read-out: TGI; how it was run: as §1
Mus musculus [10] = test: Toxicity in nude mouse xenografted with human COLO205 cells assessed as body weight loss at 30 to 100 mg/kg, po bid upto 15 days; assay type: organism-based, COLO 205; design: dose 30-100 mg/kg, route oral; conditions: in vivo, 360 h
How it was run: (§2)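 Body weight was monitored in Colo-205 xenograft-bearing mice during oral bid dosing, with maximum % loss recorded. Monitoring continued after dosing stopped to assess reversibility.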

[11] = AUC in mouse plasma at 100 mg/kg, po; assay type: ADME, organism-based; design: dose 100 mg/kg, route oral
How it was run: (§3)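 Compound given orally to mice at the stated dose. Plasma exposure reported as AUC in μM × h.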

Mus musculus [12] = test: Toxicity in nude mouse xenografted with human COLO205 cells assessed as body weight loss at 10 to 100 mg/kg, po bid upto 15 days; assay type: organism-based, COLO 205; design: dose 10-100 mg/kg, route oral; conditions: in vivo, 360 h; how it was run: as §2
COLO 205 [13] = test: Antitumor activity against human COLO205 cells xenografted in nude mouse assessed as complete suppression of tumor regrowth at 100 mg/kg, po bid before 15 days; assay type: functional, organism-based; design: dose 100 mg/kg; how it was run: as §1
Mus musculus [14] = test: Inhibition of BRAF V600E mutant-dependent MEK phosphorylation in Colo205 cells xenografted in nude mouse assessed as compound concentration in plasma required for maximum % inhibition; assay type: functional
Mus musculus [15] = test: Inhibition of BRAF V600E mutant-dependent MEK phosphorylation in Colo205 cells xenografted in nude mouse at 100 mg/kg, po bid for 5 days measured at 10 hrs post-dose; assay type: functional; conditions: COLO 205
How it was run: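 Colo-205 xenograft mice were dosed orally at 100 mg/kg bid. On day 5 of dosing, tumor tissue was collected 10 h post-dose and phosphorylated MEK levels were measured against vehicle.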

Mus musculus [16] = test: Inhibition of BRAF V600E mutant-dependent MEK phosphorylation in Colo205 cells xenografted in nude mouse assessed as compound concentration in tumor required for maximum % inhibition; assay type: functional
COLO 205 [17] = test: Antitumor activity against human COLO205 cells xenografted in nude mouse assessed as tumor regression at 100 mg/kg, po bid upto 15 days; assay type: functional; how it was run: as §1
[18] = AUC in mouse plasma at 30 mg/kg, po; assay type: ADME, organism-based; design: dose 30 mg/kg, route oral; how it was run: as §3
COLO 205 [19] = test: Antitumor activity against human COLO205 cells xenografted in nude mouse assessed as tumor growth inhibition at 55 mg/kg, po bid upto 8 days; assay type: functional; conditions: COLO 205, 192 h, read-out: TGI; how it was run: as §1

T1 sequence (P15056 2-766 V600E limits assumed): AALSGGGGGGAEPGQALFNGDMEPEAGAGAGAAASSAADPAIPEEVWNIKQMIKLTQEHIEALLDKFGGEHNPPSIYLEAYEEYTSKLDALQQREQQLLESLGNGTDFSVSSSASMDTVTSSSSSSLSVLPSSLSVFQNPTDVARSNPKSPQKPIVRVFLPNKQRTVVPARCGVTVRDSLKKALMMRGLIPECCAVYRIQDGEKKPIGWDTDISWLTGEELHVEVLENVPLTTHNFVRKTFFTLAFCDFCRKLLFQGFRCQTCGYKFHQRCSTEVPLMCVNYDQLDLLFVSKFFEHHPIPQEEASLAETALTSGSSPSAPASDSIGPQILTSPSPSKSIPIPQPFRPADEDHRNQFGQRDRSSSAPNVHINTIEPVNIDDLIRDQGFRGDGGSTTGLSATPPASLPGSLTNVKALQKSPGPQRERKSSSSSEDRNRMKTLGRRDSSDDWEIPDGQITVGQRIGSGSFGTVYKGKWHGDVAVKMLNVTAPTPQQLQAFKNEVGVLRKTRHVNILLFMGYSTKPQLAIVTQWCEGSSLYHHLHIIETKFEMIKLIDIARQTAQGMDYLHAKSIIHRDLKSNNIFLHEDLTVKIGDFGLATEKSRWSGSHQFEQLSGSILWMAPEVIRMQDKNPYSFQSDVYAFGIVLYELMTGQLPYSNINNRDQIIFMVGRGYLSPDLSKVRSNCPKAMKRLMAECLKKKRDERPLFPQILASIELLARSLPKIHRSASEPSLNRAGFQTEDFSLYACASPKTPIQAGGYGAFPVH

Structure (SMILES)	bioavailability [1] [%]	Kd [2] [µM]	IC50 [3] [µM]	further results
COc1cc2ncnc(Sc3cccc(NC(=O)Nc4cc(C(C)(C)C)on4)c3)c2cc1OC.Cl	24	–	–	–
COCCOc1cc2c(Oc3cccc(NC(=O)Nc4cc(C(C)(C)C)on4)c3)ncnc2cc1OC.Cl	13	–	–	–
COc1cc2ncnc(Oc3cccc(NC(=O)Nc4cc(C(C)(C)C)on4)c3)c2cc1OCCCN1CCOCC1	–	0.029	0.036	–
COc1cc2ncnc(Oc3cccc(NC(=O)Nc4cc(C(C)(C)C)on4)c3)c2cc1OC [listing 1 of 2 here]	–	–	–	Activity (COLO 205 [4]): Active; inhibition (Mus musculus [5]): inactive
COc1cc2ncnc(Oc3cc(NC(=O)Nc4cc(C(C)(C)C)on4)c(F)cc3F)c2cc1OC	14	0.046	0.113	–
COc1cc2ncnc(Sc3cccc(NC(=O)Nc4cc(C(C)(C)C)on4)c3)c2cc1OC [listing 1 of 2 here]	–	–	–	Activity (COLO 205 [6]): Active; Activity (COLO 205 [7]): inactive; Activity (COLO 205 [8]): Active
CCOc1cc2c(Oc3cccc(NC(=O)Nc4cc(C(C)(C)C)on4)c3)ncnc2cc1OC	–	0.067	0.08	–
COc1cc2c(Oc3cccc(NC(=O)Nc4cc(C(C)(C)C)on4)c3)ncnc2cc1O	< 1	0.057	0.11	–
COc1cc2ncnc(Oc3cc(NC(=O)Nc4cc(C(C)(C)C)on4)ccc3F)c2cc1OC.Cl	22	–	–	–
COc1cc2ncnc(Oc3cccc(NC(=O)Nc4ccc(Cl)c(C(F)(F)F)c4)c3)c2cc1OC	–	0.098	0.696	–
COc1cc2ncnc(Nc3ccc(NC(=O)Nc4cc(C(C)(C)C)on4)cc3)c2cc1OC	–	0.478	–	–
CCOc1cc2ncnc(Oc3cccc(NC(=O)Nc4cc(C(C)(C)C)on4)c3)c2cc1OC	–	0.082	0.173	–
COc1cc2c(Oc3cccc(NC(=O)Nc4cc(C(C)(C)C)on4)c3)ncnc2cc1OCCCN1CCOCC1	18	0.056	0.096	–
COCCOc1cc2ncnc(Oc3cccc(NC(=O)Nc4cc(C(C)(C)C)on4)c3)c2cc1OC	–	0.057	0.1	–
COc1cccc(NC(=O)Nc2cccc(Oc3ncnc4cc(OC)c(OC)cc34)c2)c1	–	0.09	10	–
COc1cc2ncnc(Oc3cccc(NC(=O)Nc4cc(C(C)(C)C)on4)c3)c2cc1OCCCN1CCOCC1.Cl	20	–	–	–
COc1cc2ncnc(Nc3cccc(NC(=O)Nc4cc(C(C)(C)C)on4)c3)c2cc1OC	–	0.04	0.082	–
COc1cc2ncnc(Oc3cccc(NC(=O)Nc4cccc(C(F)(F)F)c4)c3)c2cc1OC	–	0.046	1.66	–
COc1cc2ncnc(Oc3cccc(NC(=O)Nc4ccc(C(C)(C)C)cc4)c3)c2cc1OC	15	0.096	0.29	–
COCCOc1cc2ncnc(Oc3cccc(NC(=O)Nc4cc(C(C)(C)C)on4)c3)c2cc1OC.Cl	56	–	–	–

Structure (SMILES)	bioavailability [1] [%]	Kd [2] [µM]	IC50 [3] [µM]	further results
COc1cc2ncnc(Oc3cccc(NC(=O)Nc4cccc(C(C)(C)C)c4)c3)c2cc1OC	–	0.036	0.333	–
COc1cc2ncnc(Oc3cccc(NC(=O)Nc4ccc(Cl)cc4)c3)c2cc1OC	–	0.03	1.85	–
COc1cc2ncnc(Oc3cccc(NC(=O)Nc4ccccc4)c3)c2cc1OC	–	0.37	–	–
CCOc1cc2c(Oc3cccc(NC(=O)Nc4cc(C(C)(C)C)on4)c3)ncnc2cc1OC.Cl	30	–	–	–
CCOc1cc2ncnc(Oc3cccc(NC(=O)Nc4cc(C(C)(C)C)on4)c3)c2cc1OC.Cl	16	–	–	–
COc1cc2c(Oc3cccc(NC(=O)Nc4cc(C(C)(C)C)on4)c3)ncnc2cc1OCCN1CCOCC1	52	0.034	0.165	inhibition in vivo at 100 mg/kg (COLO 205 [9]): 65%; Activity (Mus musculus [10]): Non-toxic; AUC [11]: 48 µM·h; Activity (Mus musculus [12]): Non-toxic; Activity (COLO 205 [13]): inactive; inhibition in vivo at 100 mg/kg (Mus musculus [5]): 50%; Activity (Mus musculus [14]): 2 µM; inhibition in vivo at 100 mg/kg (Mus musculus [15]): 70%; Activity (Mus musculus [16]): 11 µM
COc1cc2ncnc(Oc3cccc(NC(=O)Nc4cc(C(C)(C)C)on4)c3C)c2cc1OC	–	0.038	0.179	–
COc1cc2ncnc(Oc3cccc(NC(=O)Nc4cc(C(C)(C)C)on4)c3)c2cc1OC.Cl	49	–	–	Activity (Mus musculus [10]): 8%; Activity (Mus musculus [14]): 2.5 µM; Activity (COLO 205 [17]): 55%; inhibition in vivo at 100 mg/kg (Mus musculus [15]): ≥ 50%; Activity (Mus musculus [16]): 24 µM; AUC [18]: 12.5 µM·h
COc1cc2ncnc(Oc3ccc(F)c(NC(=O)Nc4cc(C(C)(C)C)on4)c3)c2cc1OC	–	0.056	0.113	–
COc1cc2ncnc(Nc3ccc(NC(=O)Nc4cc(C(C)(C)C)on4)cc3)c2cc1OC.Cl	< 1	–	–	–
COc1cc2ncnc(Oc3cc(NC(=O)Nc4cc(C(C)(C)C)on4)ccc3F)c2cc1OC	–	0.072	0.062	–
COCCOc1cc2c(Oc3cccc(NC(=O)Nc4cc(C(C)(C)C)on4)c3)ncnc2cc1OC	–	0.048	0.059	–
COc1cc2ncnc(Sc3cccc(NC(=O)Nc4cc(C(C)(C)C)on4)c3)c2cc1OC [listing 2 of 2 here]	–	0.061	0.118	inhibition in vivo at 55 mg/kg (COLO 205 [19]): 45%; inhibition in vivo at 100 mg/kg (COLO 205 [9]): 45%; Activity (Mus musculus [10]): Non-toxic; Activity (Mus musculus [12]): Non-toxic; inhibition in vivo at 100 mg/kg (Mus musculus [5]): 55%; Activity (Mus musculus [14]): 0.2 µM; inhibition in vivo at 100 mg/kg (Mus musculus [15]): 75%; Activity (Mus musculus [16]): 0.2 µM; AUC [18]: 22 µM·h
COc1cc2ncnc(Oc3cccc(NC(=O)Nc4cc(C(C)(C)C)on4)c3)c2cc1OCCN1CCOCC1	11	0.038	0.052	–
COc1cc2ncnc(Oc3cccc(NC(=O)Nc4cc(C(C)(C)C)on4)c3)c2cc1OCCN1CCCCC1	–	0.096	0.293	–
COc1cc2ncnc(Nc3cccc(NC(=O)Nc4cc(C(C)(C)C)on4)c3)c2cc1OC.Cl	1.9	–	–	–
COc1cc2ncnc(Oc3cccc(NC(=O)Nc4cc(C(C)(C)C)on4)c3)c2cc1O	–	0.046	0.086	–
COc1cc2ncnc(Oc3ccc(Cl)c(NC(=O)Nc4cc(C(C)(C)C)on4)c3)c2cc1OC	–	0.099	0.229	–
COc1cc2ncnc(Oc3cccc(NC(=O)Nc4cc(C(C)(C)C)on4)c3)c2cc1OC [listing 2 of 2 here]	–	0.073	0.121	–
